From ChEMBL document CHEMBL1127332, “Pyrido[2,3-d]pyrimidine angiotensin II antagonists” (J Med Chem, 1994)

Tests used:
[1] = biological target: T1, Angiotensin II receptor (AT-1) type-1 (Rattus norvegicus, UniProt P29089+P25095); test: In vitro inhibition of specific binding of [125 I] A II to rat liver membrane.
T1 sequence (P29089 whole entry): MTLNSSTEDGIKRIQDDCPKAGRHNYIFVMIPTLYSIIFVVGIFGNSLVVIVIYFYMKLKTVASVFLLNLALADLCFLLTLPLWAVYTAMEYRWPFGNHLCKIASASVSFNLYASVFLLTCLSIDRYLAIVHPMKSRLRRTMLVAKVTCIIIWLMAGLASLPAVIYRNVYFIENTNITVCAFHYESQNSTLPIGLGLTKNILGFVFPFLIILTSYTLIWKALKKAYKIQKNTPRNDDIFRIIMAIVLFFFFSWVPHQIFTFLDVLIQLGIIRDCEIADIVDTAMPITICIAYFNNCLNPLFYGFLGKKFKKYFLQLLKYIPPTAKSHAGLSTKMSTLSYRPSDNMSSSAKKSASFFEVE
T1 sequence (P25095 whole entry): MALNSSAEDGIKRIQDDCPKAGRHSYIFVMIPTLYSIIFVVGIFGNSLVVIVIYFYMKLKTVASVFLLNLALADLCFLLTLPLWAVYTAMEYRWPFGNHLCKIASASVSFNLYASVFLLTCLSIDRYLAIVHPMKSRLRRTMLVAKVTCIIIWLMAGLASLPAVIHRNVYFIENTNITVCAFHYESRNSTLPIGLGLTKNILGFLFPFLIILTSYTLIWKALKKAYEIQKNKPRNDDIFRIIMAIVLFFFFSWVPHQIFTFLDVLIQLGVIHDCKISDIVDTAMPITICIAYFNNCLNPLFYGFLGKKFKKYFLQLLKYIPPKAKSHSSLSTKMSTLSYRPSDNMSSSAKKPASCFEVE
In short: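 Rat liver membrane preparation (AT1 sites), diluted in kit buffer. Nonspecific binding defined with 10⁻⁴ M A II, standard curve 10⁻¹⁰–10⁻⁷ M. Reaction stopped with saline and glass-fiber filtration, then gamma counting.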

Rattus norvegicus = test: Maximum percent change in A II supported mean arterial pressure 60 minutes following 3 mg/kg i.d. administration.; assay type: functional; details: Artery, intraduodenal, in the assay text read “at the time of maximum effect following” for “60 minutes following”, read-out: Inhibition
In short: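 Anesthetized rats, ganglion blocked with mecamylamine 3 mg/kg iv, under A II infusion until pressure stabilized. Agent suspended in methyl cellulose and given 3 mg/kg through a duodenal cannula (1 mL/kg). MAP followed for 240 min. Fall expressed as percent of the A II-supported pressure. Maximum change and its time recorded, n = 3. Adjusted AUC between control and treated MAP/time curves.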

[2] = Partition coefficient (logP); assay type: physicochemical; details: octanol/water
[3] = Partition coefficient (logD) (octanol/0.01 N K2HPO4); assay type: physicochemical
In short: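 Distribution coefficient measured between octanol and pH 7.4 phosphate buffer.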

Row | IC50 [1] [nM] | logP [2] | logD [3] | SMILES | maximum percent change in A II-supported mean arterial pressure at 3 mg/kg (Rattus norvegicus) [%]
1 | 85 |  |  | Cc1nc(C)c2c(n1)N(Cc1ccc(-c3ccccc3C(=O)[O-])cc1)C(=O)CC2.[K+] | -36
2 | 1.3 |  |  | CCc1nc(C)c2c(n1)N(Cc1ccc(-c3ccccc3-c3nn[nH]n3)cc1)C(=O)CC2 | -76
3 | 3.2 | 3.91 |  | Cc1nc(C)c2c(n1)N(Cc1ccc(-c3ccccc3-c3nn[nH]n3)cc1)C(=O)C(C)C2 (stereo not drawn) | -63
4 | 2.2 |  |  | Cc1nc(C(C)C)nc2c1CCC(=O)N2Cc1ccc(-c2ccccc2-c2nn[nH]n2)cc1 | -40
5 | 49.4 |  |  | Cc1nc(C)c2c(n1)N(Cc1ccc(-c3ccccc3-c3nn[nH]n3)cn1)C(=O)CC2 | -34
6 |  |  |  | CCCCc1nc(Cl)c(CO)n1Cc1ccc(-c2ccccc2-c2nnn[nH]2)cc1 [LOSARTAN] | -72
7 | 24.3 |  |  | Cc1nc(C)c2c(n1)N(Cc1ccc(-c3ccccc3-c3nn[nH]n3)nc1)C(=O)CC2 | -16
8 | 170 |  |  | Cc1nc(C)c2c(n1)N(Cc1ccc(-c3ccccc3-c3nn[nH]n3)cc1)CCC2 | -20
9 | 13 | 4.32 | 1.41 | Cc1nc(C(C)C)c2c(n1)N(Cc1ccc(-c3ccccc3-c3nn[nH]n3)cc1)C(=O)CC2 | -44
10 | 1.8 | 4.45 |  | CCCc1nc(C)nc2c1CCC(=O)N2Cc1ccc(-c2ccccc2-c2nn[nH]n2)cc1 | -86
11 | 24.6 |  |  | Cc1nc2c(c(C(F)(F)F)n1)CCC(=O)N2Cc1ccc(-c2ccccc2-c2nn[nH]n2)cc1 | -68
12 | 3 | 4.43 | 1.21 | Cc1nc(C)c2c(n1)N(Cc1ccc(-c3ccccc3-c3nn[nH]n3)cc1)C(=O)C(C)(C)C2 | -66
13 | 2.3 | 3.92 |  | CCc1nc(C)nc2c1CCC(=O)N2Cc1ccc(-c2ccccc2-c2nn[nH]n2)cc1 | -104
14 | 94.9 |  |  | Cc1nc2c(c(C(F)(F)F)n1)CCC(=O)N2Cc1ccc(-c2ccccc2-c2nn[nH]n2)nc1 | -41
15 | 50.7 |  |  | Cc1nc(C=O)c2c(n1)N(Cc1ccc(-c3ccccc3-c3nn[nH]n3)cc1)C(=O)CC2 | 
16 | 5.2 | 3.39 | 0.49 | Cc1nc(C)c2c(n1)N(Cc1ccc(-c3ccccc3-c3nnn[nH]3)cc1)C(=O)CC2 [TASOSARTAN] | -97
17 | 1.35 |  |  | CCCc1nc(C)c2c(n1)N(Cc1ccc(-c3ccccc3-c3nn[nH]n3)cc1)C(=O)CC2 | -58
18 | 285 |  |  | Cc1nc(CO)nc2c1CCC(=O)N2Cc1ccc(-c2ccccc2-c2nn[nH]n2)cc1 | -30
